Compound activity from PubChem BioAssay.
PfGluPho inh: PfG6PD enzyme inhibitors, primary screen, biochemical, fluorescence intensity, uHTS. AID 504690, 2011. PfGluPho enzyme, NADPH resazurin-diaphorase fluorescence. 350,000 compounds, 0.78% hits. inhibition, % at 20 µM;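 active = inhibition reaching at least a set limit at 20 µM in the primary screen, cut at about 59% in these data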
Diaph act CS: compounds boosting diaphorase resazurin reduction – biochemical, uHTS, resorufin fluorescence, counter-screen for diaphorase-coupled primary assays, primary screen | Diaphorase/resazurin coupled assay, 16 min; active compounds read high; 1 = vehicle wells, 0 = NADH-free wells | activation factor at 20 µM | 190,000 compounds, 0.005% hits | AID 1229, 2008;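 active = diaphorase activity raised at least twofold by the compound at 20 µM; inactive = activation factor below 2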
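Material: purified diaphorase enzyme from Clostridium kluyveri; Also added: 0.114 mM NADH and 0.1 mM resazurin, final amounts; Doses: single compound dose of 20 µM, 1% DMSO final; Times: 16 min enzyme reaction, ambient temperature; Detection: resorufin fluorescence, excitation 544 nm, emission 590 nm; Measure: increased resorufin signal from activators or reducing compounds.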
Lmaj promast: Leishmania major promastigote growth inhibition, primary screen. Leishmania major promastigotes, resazurin fluorescence viability. inhibition, % at 10 µM. 200,000 compounds, 9% hits. AID 1063, 2008;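 note: promastigotes grown with compound for 44 hours at 28 °C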
G6PDH CS: L. mesenteroides G6PDH inhibitors, counter-screen for G6PDH-coupled screening assays, biochemical, Leuconostoc mesenteroides enzyme; inhibition, % at 5 µM; Purified L. mesenteroides G6PDH, diaphorase/resazurin coupled fluorescence, 45 min; 200,000 compounds, 0.12% hits
Redox H2O2 prof: compounds producing H2O2 with reducing agent – biochemical, NIH compound library profiling, artefact control for MLSCN library redox annotation, primary screen; AID 878, 2007; activation, % at 10 µM; DTT-dependent redox cycling H2O2, phenol red/HRP absorbance; 100% = 100 µM peroxide control, 0% = buffer; 200,000 compounds, 0.03% hits;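 active = activation of at least 50% relative to the plate's high and low controls in the primary single-dose screen; inactive = activation below 50%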;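 note: compound incubated with DTT at 0.8 mM final as the reducing agent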
Diaphorase inh: diaphorase inhibitors and chemical oxidizers, primary screen, counter-screen for diaphorase-coupled primary assays, biochemical, uHTS, resorufin fluorescence; 190,000 compounds, 0.69% hits; diaphorase resazurin-to-resorufin fluorescence, NADH, 16 min; bacterial (C. kluyveri) enzyme, not human; inhibition, % at 20 µM;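 active = primary screen inhibition at 20 µM above a set limit, cut at about 50% in these data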
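System: Diaphorase enzyme from Clostridium kluyveri | Amount: Enzyme working solution with 0.14 U/mL diaphorase | Benchmarks: No-NADH positive control and DMSO neutral control | Signal: Fluorescence of resorufin formed from resazurin, Ex 544/Em 590 nm | Schedule: 16-min room-temperature incubation before reading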
Numbers stand for hits. The sample as a whole holds a higher share of hits than the screen did. Cut-off read from the data, not from the text of the source, unless noted: active = inhibition above about 50%; inactive = the rest.

CCC12CN3CC(CC)(CN(C1)C3c1cccnc1)C2=O (centres undefined) was read as PfGluPho inh inactive, Diaph act CS inactive, Lmaj promast inactive, G6PDH CS inactive, Redox H2O2 prof inactive and Diaphorase inh inactive.
`Cc1ccc(OC(=O)N(C)C[C@@H]2OCc3cnnn3CCCC(=O)N([C@@H](C)CO)C[C@@H]2C)cc1` gave PfGluPho inh inactive.
Cc1ccc(OC(F)F)c(N2C(=O)C3C4CCC(O4)C3C2=O)c1 (centres undefined) was read as PfGluPho inh inactive.
COc1cc(C)cc(CN2CC=C(c3ccccc3)CC2)c1O was read as PfGluPho inh inactive, Diaph act CS inactive, Lmaj promast 65, G6PDH CS inactive, Redox H2O2 prof inactive and Diaphorase inh inactive.
For COc1ccc(CNCCc2c(C)[nH]c3ccc(OC(F)(F)F)cc23)c(OC)c1 the results were PfGluPho inh inactive.
CCCCCc1nc2c(c(=O)c3ccccc3n2C)c(=O)n1C1CCCCCC1 was read as PfGluPho inh inactive, Diaph act CS inactive, Lmaj promast 99, G6PDH CS inactive, Redox H2O2 prof inactive and Diaphorase inh inactive.
O=Cc1cn(Cc2ccc([N+](=O)[O-])cc2)c2ccccc12 was read as PfGluPho inh inactive, Diaph act CS inactive, Lmaj promast inactive, G6PDH CS inactive, Redox H2O2 prof inactive and Diaphorase inh inactive.
`O=C(CSC1c2ccccc2-c2ccccc21)N/N=C/c1ccc(C(=O)O)cc1` gave PfGluPho inh inactive, Diaph act CS inactive, Lmaj promast inactive, G6PDH CS inactive, Redox H2O2 prof inactive and Diaphorase inh inactive.
For Cc1cccc(NP(=O)(Oc2ccccc2F)Oc2ccccc2F)c1C the results were PfGluPho inh inactive, Diaph act CS inactive, Lmaj promast 80, G6PDH CS inactive, Redox H2O2 prof inactive and Diaphorase inh inactive.
`O=C(CSC1c2ccccc2-c2ccccc21)N/N=C/c1ccccc1O` gave PfGluPho inh inactive, Diaph act CS inactive, Lmaj promast 100, G6PDH CS inactive, Redox H2O2 prof inactive and Diaphorase inh inactive.
For Cc1ccc(NP(=O)(Oc2ccccc2F)Oc2ccccc2F)cc1 the results were PfGluPho inh inactive, Diaph act CS inactive, Lmaj promast inactive, G6PDH CS inactive, Redox H2O2 prof inactive and Diaphorase inh inactive.
For CN(C)c1ccc(-[n+]2c(-c3ccccc3)cc(-c3ccccc3)cc2-c2ccccc2)cc1 the results were PfGluPho inh inactive, Diaph act CS inactive, Lmaj promast 100, G6PDH CS inactive, Redox H2O2 prof inactive and Diaphorase inh inactive.
`O=[N+]([O-])NC1=NCCN1Cc1ccc(Cl)nc1` gave PfGluPho inh inactive.
For C[C@H](CO)N1C[C@H](C)[C@@H](CN(C)C(=O)Oc2ccccc2)OCc2cnnn2CCCC1=O the results were PfGluPho inh inactive.
`Cc1[nH]n(-c2ccccc2)c(=O)c1C(c1ccc([N+](=O)[O-])cc1)c1c(C)[nH]n(-c2ccccc2)c1=O` gave PfGluPho inh inactive, Diaph act CS inactive, Lmaj promast 62, G6PDH CS inactive, Redox H2O2 prof inactive and Diaphorase inh inactive.
`COc1cccc(CN2CCCCC2c2cccnc2)c1` (centres undefined) gave PfGluPho inh inactive, Diaph act CS inactive, Lmaj promast 72, G6PDH CS inactive, Redox H2O2 prof inactive and Diaphorase inh inactive.
c1ccc2c(CN3CCCCCC3)c[nH]c2c1 was read as PfGluPho inh inactive, Lmaj promast 57, G6PDH CS inactive and Redox H2O2 prof inactive.
Screening O=C1NC(=O)C(=Cc2ccc(OCC(=O)N3CCOCC3)cc2)C(=O)N1 returned PfGluPho inh inactive, Diaph act CS inactive, Lmaj promast 54, G6PDH CS inactive, Redox H2O2 prof inactive and Diaphorase inh inactive.
For Cc1cc(/C=C2/C(=O)NC(=O)N(C)C2=O)c(C)n1-c1ccccc1 the results were PfGluPho inh inactive, Diaph act CS inactive, Lmaj promast inactive, G6PDH CS inactive, Redox H2O2 prof inactive and Diaphorase inh inactive.
`COc1ccc(-n2c(O)c(C(C)=NCCc3c[nH]c4ccccc34)c(=O)[nH]c2=O)cc1` gave PfGluPho inh inactive.
Screening CCCC1(CC(C)C)C(=O)NC(=S)NC1=O returned PfGluPho inh inactive.
`O=Cc1cn(Cc2ccccc2[N+](=O)[O-])c2ccccc12` gave PfGluPho inh inactive, Diaph act CS inactive, Lmaj promast 50, G6PDH CS inactive and Diaphorase inh inactive.
`C=CCN1C(=O)/C(=C/c2cc(C)n(-c3ccccn3)c2C)C(=O)NC1=S` gave PfGluPho inh inactive, Diaph act CS inactive, Lmaj promast 96, G6PDH CS inactive, Redox H2O2 prof inactive and Diaphorase inh inactive.
CCN(CC)C1=NC(=[N+](CC)CC)c2ccccc21 was read as PfGluPho inh inactive, Diaph act CS inactive, Lmaj promast 100, G6PDH CS inactive, Redox H2O2 prof inactive and Diaphorase inh inactive.
CN(CCOc1ccc(C=C2C(=O)NC(=O)NC2=O)cc1)c1ccccn1 was read as PfGluPho inh inactive, Diaph act CS inactive, Lmaj promast inactive, G6PDH CS inactive, Redox H2O2 prof inactive and Diaphorase inh inactive.
For c1cncc(CNCCN2CCNCC2)c1 the results were PfGluPho inh inactive.
Screening CNC(=S)N1CCn2cccc2C1c1cccnc1 (centres undefined) returned PfGluPho inh inactive, Diaph act CS inactive, Lmaj promast 68, G6PDH CS inactive, Redox H2O2 prof inactive and Diaphorase inh inactive.
Screening C=CCNC(=O)c1c(N)n(Cc2ccco2)c2nc3ccccc3nc12 returned PfGluPho inh inactive, Diaph act CS inactive, Lmaj promast 100, G6PDH CS inactive, Redox H2O2 prof inactive and Diaphorase inh inactive.
Screening c1ccc(-c2cc(-c3ccccc3)[n+](-c3ccccc3)c(-c3ccccc3)c2)cc1 returned PfGluPho inh inactive.
CCC(=NCCC(c1ccccc1)c1ccccc1)c1c(O)[nH]c(=O)[nH]c1=O was read as PfGluPho inh inactive, Diaph act CS inactive, Lmaj promast 72, G6PDH CS inactive, Redox H2O2 prof inactive and Diaphorase inh inactive.
For CCCCNC(=S)N1CCn2cccc2C1c1cccnc1 (centres undefined) the results were PfGluPho inh inactive, Diaph act CS inactive, Lmaj promast 92, G6PDH CS inactive, Redox H2O2 prof inactive and Diaphorase inh inactive.
